Results: ChEMBL document CHEMBL1135914, “Bioactive pseudopeptidic analogues and cyclostereoisomers of osteogenic growth peptide C-terminal pentapeptide, OGP(10-14)” (2002)
Non-standard residues stand in square brackets, D forms with d. Residues, ends and D or L forms follow the SMILES beside them. *: point of attachment. Desaminotyrosyl = O=C(CCc1ccc(O)cc1)*; NMeF = CN[C@@H](Cc1ccccc1)C(=O)O; Aib = CC(C)(N)C(=O)O; Ava = NCCCCC(=O)O; GABA = NCCCC(=O)O; βAla = NCCC(=O)O; Sar = CNCC(=O)O

What was measured:
Assay type in all cases: functional, Mus musculus
[1] = Proliferative activity in osteoblastic MC3T3 E1 cell culture relative to OGP(10-14)
Summary of the method: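 MC3T3 E1 osteoblastic cells were seeded at 2 × 10⁴ cells/well in RMEM with 10% FCS at 37 °C in CO₂/air. After 46 h in serum, they were washed, kept serum-free for 2 h, then switched to RMEM with 4% fatty-acid-free BSA, with or without peptide. The peptide was freshly dissolved at 10^-6 M, diluted, and preincubated for 30 min at 37 °C. The final concentration was 10^-13 M unless otherwise specified, with some dose-response runs.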

[2] = (§1) Proliferative activity in fibroblastic […] cell culture relative to OGP(10-14)
Summary of the method: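 Mouse NIH 3T3 fibroblasts from confluent cultures were seeded at 2 × 10⁴ cells/well in RMEM with 10% FCS at 37 °C in CO₂/air for 46 h, then washed and held serum-free for 2 h. Medium was then replaced with RMEM containing 4% fatty-acid-free BSA, with or without peptide. The peptide was dissolved at 10^-6 M, diluted, and pre-warmed for 30 min at 37 °C. The final concentration was 10^-11 M unless otherwise stated.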

[3] = test system: NIH3T3; assay: as §1
Summary of the method: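 NIH 3T3 fibroblasts from confluent cultures in RMEM with 10% FCS, seeded at 2 × 10⁴ cells/well, 37 °C in CO₂/air. They were kept 46 h in FCS medium, then 2 h serum-free. Medium was switched to 4% fatty-acid-free BSA RMEM ± peptide, 10^-11 M final, preincubated 30 min at 37 °C. Read-out was cell number in triplicate wells, converted to treated/control ratio against OGP(10-14) reference.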

| Molecule | Relative potency [1] | Relative potency [2] | Relative potency [3] |
| --- | --- | --- | --- |
| O=C1CNC(=O)[C@H](Cc2ccc(O)cc2)NC(=O)CNC(=O)[C@H](Cc2ccccc2)NC(=O)CN1 | 0.95 | 1.02 | – |
| O=C1CNC(=O)[C@@H](Cc2ccc(O)cc2)NC(=O)CNC(=O)[C@@H](Cc2ccccc2)NC(=O)CN1 | 1.03 | 1.16 | – |
| O=C1CNC(=O)[C@@H](Cc2ccccc2)NC(=O)CNC(=O)[C@@H](Cc2ccc(O)cc2)NC(=O)CN1 | 0.69 | 0.84 | – |
| O=C1CNC(=O)[C@H](Cc2ccccc2)NC(=O)CNC(=O)[C@H](Cc2ccc(O)cc2)NC(=O)CN1 | 0.79 | 1.12 | – |
| O=C(O)CNC(=O)CNC(=O)[C@H](Cc1ccccc1)NCCNC(=O)CCc1ccc(O)cc1 | 0.61 | 0.67 | – |
| O=C(O)CNCCNC(=O)[C@H](Cc1ccccc1)NC(=O)CNC(=O)CCc1ccc(O)cc1 | 0.78 | 0.8 | – |
| O=C(O)CNC(=O)CNC[C@H](Cc1ccccc1)NC(=O)CNC(=O)CCc1ccc(O)cc1 | 0.7 | 0.88 | – |
| O=C(O)CCCCNC(=O)[C@H](Cc1ccccc1)NC(=O)CNC(=O)CCc1ccc(O)cc1 | 0.78 | 0.88 | – |
| O=C(O)CNC(=O)CNC(=O)[C@H](Cc1ccccc1)NC(=O)CNCCCc1ccc(O)cc1 | 0.81 | 0.79 | – |
| N[C@H](CNCC(=O)N[C@@H](Cc1ccccc1)C(=O)NCC(=O)NCC(=O)O)Cc1ccc(O)cc1 | 0.92 | 0.87 | – |
| CN(CC(=O)O)C(=O)CNC(=O)[C@H](Cc1ccccc1)NC(=O)CNC(=O)CCc1ccc(O)cc1 (Desaminotyrosyl-GFG[Sar]-OH) | 0.16 | 0.14 | – |
| CN(CC(=O)NCC(=O)O)C(=O)[C@H](Cc1ccccc1)NC(=O)CNC(=O)CCc1ccc(O)cc1 (Desaminotyrosyl-GF[Sar]G-OH) | 0.15 | 0.11 | – |
| CN(C(=O)CNC(=O)CCc1ccc(O)cc1)[C@@H](Cc1ccccc1)C(=O)NCC(=O)NCC(=O)O (Desaminotyrosyl-G[NMeF]GG-OH) | 0.52 | 0.67 | – |
| CN(CC(=O)N[C@@H](Cc1ccccc1)C(=O)NCC(=O)NCC(=O)O)C(=O)CCc1ccc(O)cc1 (Desaminotyrosyl-[Sar]FGG-OH) | 0.31 | 0.39 | – |
| O=C(O)C[C@@H]1NC(=O)CNC(=O)[C@H](Cc2ccccc2)NC(=O)CNC(=O)[C@H](Cc2ccc(O)cc2)NC1=O (cyclo(DYGFG)) | 0.14 | 0.11 | – |
| O=C1CNC(=O)CNC(=O)[C@H](Cc2ccccc2)NC(=O)CNC(=O)[C@H](Cc2ccc(O)cc2)NC(=O)CN1 (cyclo(FGGGYG)) | 0.26 | 0.2 | – |
| O=C1CNC(=O)[C@H](Cc2ccccc2)NC(=O)[C@@H]2CCCN2C(=O)[C@H](Cc2ccc(O)cc2)NC(=O)CN1 (cyclo(FGGYP)) | 0.99 | 0.9 | – |
| O=C1CNC(=O)CNC(=O)[C@H](Cc2ccccc2)NC(=O)CNC(=O)[C@H](Cc2ccc(O)cc2)NC(=O)CCCN1 (cyclo(FGG[GABA]YG)) | 0.2 | 0.22 | – |
| O=C1CNC(=O)CNC(=O)[C@H](Cc2ccccc2)NC(=O)CNC(=O)[C@H](Cc2ccc(O)cc2)NC(=O)CCN1 (cyclo(FGG[βAla]YG)) | 0.36 | 0.37 | – |
| O=C1CNC(=O)[C@H](Cc2ccccc2)NC(=O)CNC(=O)[C@H](Cc2ccc(O)cc2)N1 (cyclo(FGYG)) | 0.35 | 0.43 | – |
| CC1(C)NC(=O)[C@H](Cc2ccc(O)cc2)NC(=O)CNC(=O)CNC(=O)[C@H](Cc2ccccc2)NC1=O (cyclo([Aib]FGGY)) | 0.19 | 0.31 | – |
| O=C1CNC(=O)CNC(=O)[C@H](Cc2ccccc2)NC(=O)CNC(=O)[C@H](Cc2ccc(O)cc2)NC(=O)CCCCN1 (cyclo([Ava]YGFGG)) | 0.14 | 0.18 | – |
| H-GGFGY-OH | 0.71 | 0.82 | – |
| H-YGFGG-OH | 1 | – | 1 |
| H-YPFGG-OH | 0.89 | 0.96 | – |
